Consider 17 compounds from ChEMBL document CHEMBL1177640 (Bioorg Med Chem, 2010).

Data set [1] concerns the target T1, Zinc finger protein GLI1 (Homo sapiens) (UniProt P08151).
T1 sequence (whole entry): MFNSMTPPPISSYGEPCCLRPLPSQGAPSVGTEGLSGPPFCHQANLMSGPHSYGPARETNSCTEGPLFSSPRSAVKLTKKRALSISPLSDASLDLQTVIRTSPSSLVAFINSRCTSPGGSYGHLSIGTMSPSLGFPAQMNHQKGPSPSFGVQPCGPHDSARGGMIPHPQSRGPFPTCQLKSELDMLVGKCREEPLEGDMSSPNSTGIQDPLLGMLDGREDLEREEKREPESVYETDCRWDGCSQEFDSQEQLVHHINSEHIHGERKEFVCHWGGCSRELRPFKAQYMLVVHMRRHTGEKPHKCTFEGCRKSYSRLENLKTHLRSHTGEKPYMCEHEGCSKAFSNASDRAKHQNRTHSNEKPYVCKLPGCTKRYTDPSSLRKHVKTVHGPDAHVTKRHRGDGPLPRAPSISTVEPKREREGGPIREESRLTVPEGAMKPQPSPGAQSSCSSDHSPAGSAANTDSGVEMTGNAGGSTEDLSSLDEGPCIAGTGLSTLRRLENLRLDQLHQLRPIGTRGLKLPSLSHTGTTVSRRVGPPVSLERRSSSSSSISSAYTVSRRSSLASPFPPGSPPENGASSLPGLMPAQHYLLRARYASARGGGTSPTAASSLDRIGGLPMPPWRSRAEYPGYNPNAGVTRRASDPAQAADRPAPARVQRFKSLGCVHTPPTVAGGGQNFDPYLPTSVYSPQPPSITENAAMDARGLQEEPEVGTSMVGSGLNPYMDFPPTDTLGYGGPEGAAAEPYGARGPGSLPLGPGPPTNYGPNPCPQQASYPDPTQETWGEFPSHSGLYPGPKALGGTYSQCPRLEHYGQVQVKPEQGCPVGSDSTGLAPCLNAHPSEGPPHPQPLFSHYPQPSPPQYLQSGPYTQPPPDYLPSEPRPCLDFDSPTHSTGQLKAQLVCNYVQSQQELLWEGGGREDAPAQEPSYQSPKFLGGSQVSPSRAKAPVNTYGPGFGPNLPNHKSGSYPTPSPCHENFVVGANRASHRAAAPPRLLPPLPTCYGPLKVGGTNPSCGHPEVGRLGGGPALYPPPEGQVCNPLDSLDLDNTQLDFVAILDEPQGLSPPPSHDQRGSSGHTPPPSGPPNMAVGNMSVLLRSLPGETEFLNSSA
In words: Inhibition of human Gli1 expressed in mouse C3H10T1/2 cells assessed as inhibition of transcriptional activity at 10 to 20 uM after 24 hrs by luciferase reporter gene assay. The format is cell-based. As to conditions: C3H 10T1/2. An outline of the steps: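 C3H10T1/2 cells transiently transfected overnight with GliLuc-BS, pRL-TK Renilla control and human Gli1 (or mouse Gli2 for Gli2 lines), 250 ng/mL each for the Gli plasmids. Cells replated in 96-well plates, then exposed to compound in BME/10% FBS for 24 h at 37 °C. Firefly/Renilla dual-luciferase ratio normalized to DMSO, triplicates. Dose–response IC50 from curve fitting.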

For data set [2], the system named is Caco-2. In words: Apparent permeability from apical to basolateral side of human Caco-2 cells at pH 7.4. The format is ADME, cell-based. Conditions: caco-2, pH 7.4. An outline of the steps:
(§1)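 Caco-2 cells grown 7 days on Transwell inserts in MEM with 10% FBS. Monolayers washed with HBSS/HEPES (10 mM, pH 7.4), then compound at 50 µM added to the apical or basolateral side and incubated 2 h at 37 °C. Receiver fractions quantified by UPLC/MS, triplicates. Papp = dQ/dt […].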

For data set [3], the system named is Caco-2. In words: Apparent permeability from basolateral to apical side of human Caco-2 cells at pH 7.4. The format is ADME, cell-based. Conditions: caco-2, pH 7.4. An outline of the steps: as §1
For orientation: Caco-2 cells form a polarised layer with tight junctions and transporters.

The target of data set [4] is Transcription factor Jun (Homo sapiens) (UniProt P05412). Kind of data set: Inhibition of transcriptional activity of AP1 transfected in mouse C3H10T1/2 cells at 20 uM after 24 hrs by luciferase reporter gene assay. The format is cell-based. Conditions: C3H 10T1/2. The method in brief:
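AP-1 reporter tested in C3H10T1/2 cells under the same conditions as the Gli1/Gli-Luc assay: 24 h compound exposure and dual-luciferase read-out normalized to DMSO.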

Data set [5] has as its system Caco-2. In words: Efflux ratio of permeability from basolateral to apical side over apical to basolateral side in human Caco-2 cells at pH 7.4. Conditions: caco-2, pH 7.4.
In another data set the test system is BJ. In words: Cytotoxicity against human BJ cells at 5 to 20 uM after 72 hrs by Alamar blue assay. The format is cell-based. The method in brief:
(§2)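 Cells seeded 24 h ahead in 384-well plates at 1.0×10^3 (BJ) or 1.6×10^3 (Rh30) per well. Compound diluted from DMSO stock into medium and added in triplicate, then incubated 68 h at 37 °C. Alamar Blue added for a further 4 h, with fluorescence read at ex 510/em 590 nm. Viability normalized to DMSO (100%) and no-cell (0%) wells.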

Data set [6] in a line: Permeability in buffer of pH 7.4 by PAMPA. The format is ADME. Conditions: for Papp: read-out: permeability. An outline of the steps:
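Double-Sink PAMPA: DMSO stock diluted 200-fold into system solution buffer pH 7.4 in the donor plate, with acceptor sink buffer pH 7.4. Incubated 0.5 h at room temperature with stirring. Donor and acceptor concentrations measured by UV (230–500 nm), triplicates.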

In data set [7] the test system is SJRH30. Kind of data set: Cytotoxicity against human Rh30 cells at 5 to 20 uM after 72 hrs by Alamar blue assay. Format: functional, cell-based. The method in brief:
as §2
Background: The colour change of resazurin is a common sign of viable cells or microbes.

Data set [8] can be described thus: Half life in CD-1 mouse liver microsomes. The format is ADME, Microsome. The method in brief: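 CD-1 female mouse liver microsomes at 0.6329 mg/mL protein in 0.1 M potassium phosphate pH 7.4 with EDTA. Compound at 1 µM, reaction started with NADPH regenerating system at 37 °C and sampled at 0, 0.5, 1 and 2 h in triplicate. Quenched with cold acetonitrile containing ketoconazole internal standard and analysed by UPLC-MS SIR. ke taken from log-linear regression, t1/2 = ln2/ke.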
In general terms: Microsomes from liver hold many membrane-bound enzymes, among them those of drug oxidation.

The nature of data set [9]: Inhibition of HDAC up to 40 uM.
The target in data set [10] is T1, Zinc finger protein GLI1 (Homo sapiens). In words: Inhibition of human Gli1-mediated transcriptional activity in human Rh30 cells up to 40 uM after 24 hrs by luciferase reporter gene assay. Format: cell-based. An outline of the steps:
(§3)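 Rh30 cells without Gli1 transfection, transfected overnight with GliLuc-BS (500 ng/mL) and pRL-CMV (2.5 ng/mL), then replated in 96-well plates. Compound given in RPMI-1640/10% FBS for 24 h at 37 °C. Firefly luminescence divided by Renilla and normalized to DMSO-treated cells (0% inhibition), triplicates.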

Data set [11] shares this target. In words: Inhibition of human Gli1-mediated transcriptional activity in human Rh30 cells at 10 to 20 uM after 24 hrs by luciferase reporter gene assay. The format is cell-based. An outline of the steps:
as §3

The subject of data set [12] is C3H 10T1/2. In words: Inhibition of Hh signal-induced alkaline phosphatase activity in mouse C3H10T1/2 cells at 10 uM after 4 days. Format: functional, cell-based.
The subject of data set [13] is SJRH30. Kind of data set: Inhibition of Bcl2 expression in human Rh30 cells at 10 to 40 uM after 24 hrs by RT-PCR analysis. The format is functional, cell-based. An outline of the steps: (§4)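 Rh30 cells in 6-well plates treated with compound or DMSO for 24 h. Total RNA (250 ng) reverse-transcribed after DNase removal, then SYBR Green real-time PCR with primers at 200 nM. Target mRNA normalized to GAPDH and to the DMSO control by the 2^-ΔΔCt method. Duplicate data.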

Data set [14] deals with SJRH30. Kind of data set: Inhibition of Ptch1 expression in human Rh30 cells at 10 to 40 uM after 24 hrs by RT-PCR analysis. The format is functional, cell-based. An outline of the steps: as §4
The subject of data set [15] is SJRH30. Kind of data set: Inhibition of cyclinD1 expression in human Rh30 cells at 10 to 40 uM after 24 hrs by RT-PCR analysis. Format: functional, cell-based. An outline of the steps: as §4
Data set [16] has as its system C3H 10T1/2. In words: Inhibition of Hh signal-induced alkaline phosphatase activity in mouse C3H10T1/2 cells after 4 days. Format: functional, cell-based. Conditions: C3H 10T1/2, 96 h.

Active and inactive are the calls of the source. The calls are words filed in the database; no cut-off is given here.

Chain of Transcription factor Jun (Homo sapiens) (P05412 whole entry): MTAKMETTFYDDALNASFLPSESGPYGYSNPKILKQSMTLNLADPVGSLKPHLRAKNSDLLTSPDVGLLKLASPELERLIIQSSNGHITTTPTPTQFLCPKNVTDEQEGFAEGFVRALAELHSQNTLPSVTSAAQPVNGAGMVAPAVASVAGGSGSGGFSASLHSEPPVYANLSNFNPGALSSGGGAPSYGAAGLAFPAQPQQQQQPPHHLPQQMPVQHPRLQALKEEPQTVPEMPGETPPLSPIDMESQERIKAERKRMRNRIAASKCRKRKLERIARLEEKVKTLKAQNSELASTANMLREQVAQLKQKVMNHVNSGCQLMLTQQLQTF

Take `CC(CNC(=O)c1ccc2[nH]ccc2c1)c1cccc(C(=O)c2ccccc2)c1` (configuration not stated): in data set [1], the inhibition result is “Active”. For the same compound, the Papp was determined as 5.8 ×10⁻⁶ cm/s with Caco-2 [2], 2.7 ×10⁻⁶ cm/s in the data set with Caco-2 [3] and 52.1 ×10⁻⁶ cm/s in data set [6]. For the same compound, the inhibition result in data set [4] was “inactive”. Moreover, the Ratio with Caco-2 [5] was determined as 0.46. Also, the Activity result in the data set on BJ was “Non-toxic”; with SJRH30 [7] it was “Toxic”. Also, the permeability in [6] was 47%. In [8], this compound came in with a t1/2 of 0.6 h.
For the compound `CC(C(=O)Nc1ccc2[nH]ccc2c1)c1cccc(C(=O)c2ccccc2)c1` (configuration not stated), the Activity result in the data set with BJ is “Non-toxic”; with SJRH30 [7], “Toxic”.
For the compound `CC(C(=O)NCCc1ccc(O)cc1)c1cccc(C(=O)c2ccccc2)c1` (configuration not stated), the values for the Papp (with Caco-2 [2]; in the data set with Caco-2 [3]; in [6]) were 13 ×10⁻⁶ cm/s, 5.8 ×10⁻⁶ cm/s and 60.2 ×10⁻⁶ cm/s, respectively. In addition, the inhibition entry in data set [9] was “inactive”. Also, the Ratio with Caco-2 [5] was 0.45. Also, the Activity result with BJ was “Non-toxic”; in the data set with SJRH30 [7], “Toxic”. Further, in [6], the permeability is 92%.
`CCCN(CCc1ccc(O)cc1)C(=O)C(C)c1cccc(C(=O)c2ccccc2)c1` (configuration not stated): the inhibition result in data set [9] and in data set [10] was “inactive” in each case. The Activity result was “Non-toxic” in the data set with BJ and “Toxic” in the data set with SJRH30 [7].
Take `CC(CNC(=O)c1ccc2cc[nH]c2c1)c1cccc(C(=O)c2ccccc2)c1` (configuration not stated): the inhibition entry in data set [1] is “Active”. In addition, the Activity entry with BJ was “Non-toxic”; with SJRH30 [7], “Toxic”.
`CCCN(C(=O)C(C)c1cccc(C(=O)c2ccccc2)c1)c1ccc2[nH]ccc2c1` (configuration not stated): in [11], the inhibition result was “Active”. For the same compound, the inhibition entry (in data set [4]; in data set [9]; in the data set with C3H 10T1/2 [12]) was “inactive” in each case. For the same compound, the Activity entry in the data set on BJ is “Non-toxic”; in the data set on SJRH30 [7] it was “Toxic”. This compound also yielded a t1/2 in data set [8] of 0.8 h.
In the case of `CC(CNC(=O)c1c[nH]c2ccccc12)c1cccc(C(=O)c2ccccc2)c1` (configuration not stated), in data set [1], the inhibition entry was “Active”. For the same compound, the Activity entry in the data set with BJ was “Non-toxic”; in the data set on SJRH30 [7], “Toxic”.
For `CCCN(C(=O)C(C)c1cccc(C(=O)c2ccccc2)c1)c1ccc2cc[nH]c2c1` (configuration not stated), the inhibition entry (in data set [11]; in the data set on SJRH30 [13]; in the data set with SJRH30 [14]; in the data set with SJRH30 [15]) was “Active” each time. The inhibition entry (in data set [4]; in data set [9]; in the data set on C3H 10T1/2 [12]) was “inactive” in each case. Also, the Activity entry was “Non-toxic” in the data set on BJ and “Toxic” in the data set on SJRH30 [7]. This compound displayed a permeability in data set [6] of 80%. In addition, in [6], the Papp came out at 71.4 ×10⁻⁶ cm/s. In [8], this compound gave a t1/2 of 1.8 h.
Compound `NC(=O)N1c2ccccc2C=Cc2ccccc21` [CARBAMAZEPINE] showed a permeability in data set [6] of 33%.
As for `CC(CNC(=O)c1cccc2cc[nH]c12)c1cccc(C(=O)c2ccccc2)c1` (configuration not stated), the inhibition entry in [1] is “Active”.
Take `CC(CNC(=O)c1cc2ccccc2[nH]1)c1cccc(C(=O)c2ccccc2)c1` (configuration not stated): in [1], the inhibition entry was “Active”. Besides, the values for the Activity result with BJ and with SJRH30 [7] were “Non-toxic” and “Toxic”, respectively.
Regarding `CC(C(=O)Nc1ccc2cc[nH]c2c1)c1cccc(C(=O)c2ccccc2)c1` (configuration not stated), the Papp worked out at 12.2 ×10⁻⁶ cm/s with Caco-2 [2], 3.9 ×10⁻⁶ cm/s with Caco-2 [3] and 77.8 ×10⁻⁶ cm/s in data set [6]. The inhibition entry in data set [11] is “Active”. The inhibition entry (in data set [4]; in the data set with C3H 10T1/2 [12]) was “inactive” in each case. In the data set with Caco-2 [5], the Ratio turned out to be 0.31. For the same compound, the Activity result in the data set with BJ was “Non-toxic”; with SJRH30 [7], “Toxic”. This compound showed a permeability in data set [6] of 75%. In addition, in data set [8], the t1/2 turned out to be 2.8 h.
Regarding `CC(CNC(=O)c1cccc2[nH]ccc12)c1cccc(C(=O)c2ccccc2)c1` (configuration not stated), in [1], the inhibition entry was “Active”.
Same read-out and setting: for `CC(CNC(=O)Cc1ccc2[nH]ccc2c1)c1cccc(C(=O)c2ccccc2)c1` (configuration not stated) the value was “inactive”.
In [6], `CNC(=C[N+](=O)[O-])NCCSCc1ccc(CN(C)C)o1` [RANITIDINE] displayed a permeability of 2%.
One may read the IC50 as the concentration needed to halve the response being measured. The low end stands for inhibition by little substance, the high end for a need for much substance. Compound `COc1cc(OC)cc(C(=O)Nc2ccc(Cl)c(-c3nc4cc(N(C)C)ccc4[nH]3)c2)c1` displayed an IC50 in the data set with C3H 10T1/2 [16] of 100 nM. In [10], the inhibition entry was “inactive”.
Regarding `CCCN(C(=O)C(C)c1cccc(C(=O)c2ccccc2)c1)c1cccc2[nH]ccc12` (configuration not stated), the Activity entry in the data set with BJ was “Non-toxic”; with SJRH30 [7], “Toxic”.
